Data as given in the EternaBench riboswitch data.

Test system: MS2 coat protein
Test: apparent Kd, MS2 coat protein; higher = weaker binding; RNA-MaP array; FMN 200 µM where present
How it was run: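 Each design was made on Illumina sequencing-chip clusters by stalled E. coli RNA polymerase and titrated with SNAP-549-labelled MS2 coat protein from 0.7 or 1.5 nM, doubling to 3 µM, in the absence and then the presence of constant ligand. The buffer was 100 mM Tris-HCl pH 7.5, 80 mM KCl, 4 mM MgCl2, BSA, DTT, yeast tRNA and Tween-20. The apparent Kd is the median of filtered per-cluster fits of binding curves, with green signal normalised to red-channel RNA signal and control-cluster median Fmax.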

[1] = designed as: OFF switch for flavin mononucleotide, no ligand
[2] = ligand present: flavin mononucleotide, designed as: OFF switch for flavin mononucleotide
[3] = designed as: ON switch for flavin mononucleotide, no ligand
[4] = ligand present: flavin mononucleotide, designed as: ON switch for flavin mononucleotide

| Sequence | apparent Kd [1] | apparent Kd [2] | apparent Kd [3] | apparent Kd [4] |
| --- | --- | --- | --- | --- |
| AAAUUGCUAGAGGAUAUCGGAUAGGAUCUAUUACGAGAAGGUUAGACAUGAGGAUCACCCAUGUUCUGUUGGGA | 42.6 nM | 123 nM | – | – |
| AAAUUGGUAGAGGAUAUCGCACAGGAUUUACUGCGAGAAGGCUGCACAUGAGGAUCACCCAUGUUUUGUUGCGA | 15.2 nM | 18.1 nM | – | – |
| AAAUUUAACGAAGGAUAUACUAACAUGAGGAUCACCCAUGUGUGUUUCGUGUUGCUGAAAUUCGGGUAGAAGGUCGUAUACAUA | 41 nM | 28.7 nM | – | – |
| AAAUUUAACGAAGGAUAUGCUUACAUGAGGAUCACCCAUGUGUGCCUUGUGAUGCUGAUUAGGUUGCAGAAGGUCGUAUACAUA | 135 nM | 174 nM | – | – |
| AACAAACAUGAGGAUCACCCAUGUCAGGAUAUGCACAAACAAACAAACAAACAAGCAAGCAGAAGGGACACAAC | 21.7 nM | 39.7 nM | – | – |
| AACAAUCUAUCUGAGGAUAUCAUGUCAAAGACAUGAGGAUCACCCAUGUUGCAGGAAACUGCUCAUGAGAAGGCAGAUAGAUUGA | – | – | 614 nM | 43.7 nM |
| AACACUUAAAAGUGAGGCGAUAGGUAGGAUAUACAUGAGGAUCACCCAUGUAUGGGCUAUCUGCGGUAGAAGGACCUCUGGCCC | 6.44 nM | 8.84 nM | – | – |
| AACAGACGUGCUCUGAGUCCACAUGAGGAUCACCCAUGUGAGAGAAGGACCCUCGAGAGAGUUGGGUAGGAUAUCUCCGAUGGG | 27 nM | 80.5 nM | – | – |
| AACAGCUCGUCAGGAUAUAUUAUCUUUUAAUGUAUUUAUGUACAUGAGGAUCACCCAUGUUGUUUGUAGAAGGGACGAGCUGAA | 11.1 nM | 13.1 nM | – | – |
| AACAGUACAGGAUAUACAUGAGGAUCACCCAUGUGAGAAUUAAGUGGCGUACCACUAAGUAGAAGGGUACUGGA | 51.6 nM | 151 nM | – | – |
| AACAGUACAGGAUAUACAUGAGGAUCACCCAUGUGAGAAUUAUGUGGCGUACCACAAAGUAGAAGGGUACUGGA | 81.7 nM | 308 nM | – | – |
| AACAUGAGGAUCACCCAUGUACGCUGUAAUUACUCGCGUUGGCAGGAUAUGGGUUGGCUUCCGUCCCAGAAGGGUCAAGAUAAA | – | – | 253 nM | 105 nM |
| AACAUGAGGAUCACCCAUGUCCCACCAGAAGGCUGGCGGUGGUAGGAAAGGCUACGACAAAUAACAGAGGAUAUGGUGAAUGCA | – | – | 88.9 nM | 20.8 nM |
| AACAUGGCAGAGGAUAUAGGACGCUGGCAUAAACUAGAAGGCUGCACAUGAGGAUCACCCAUGUGUUCCUAAAC | 21.7 nM | 39.4 nM | – | – |
| AACAUGUGAGGAUAUGAGAACAGCCGGGAGGGCUGUGUAAAUUAGAAGGCACAUGAGGAUCACCCAUGUGACCU | 18.2 nM | 27.8 nM | – | – |
| AACCAUGUCCGAGGAUAUCUGGAAACAUUUCCAAGAGAAGGCGGACAUGAGGAUCACCCAUGUCUCUCCUCAUCAAAUCCAAGU | 12.4 nM | 94.6 nM | – | – |
| AACCGACAUGAGGAUCACCCAUGUCAGGAUAUGGACUGACACCGAAAGAGUGGAGGAACCAGAAGGGACUGGGC | 32.4 nM | 69.5 nM | – | – |
| AACCGCGAUCGGCCUGGCACGUCGAGAAGGGUACGUGACCUGCUUUACAUGAGGAUCACCCAUGUACAGGAUAUCGAAUAGCCG | 6.2 nM | 6.68 nM | – | – |
| AACCGUGCGGAGGAUAUUGAUAUCCCAGUCUAUCAAGAAGGCUGCACAUGAGGAUCACCCAUGUGAUCCGUGCU | 21.2 nM | 116 nM | – | – |

| Sequence | apparent Kd [1] | apparent Kd [2] | apparent Kd [3] | apparent Kd [4] |
| --- | --- | --- | --- | --- |
| AACCUAGUCAUAGGAUAUACAGGCAAAGCCAAAGUAGAAGGAUGACACAUGAGGAUCACCCAUGUGGUCCUUGAACAAAAUAAC | 27 nM | 196 nM | – | – |
| AACCUAUUACAGAAGGCCAGCUACAUGAGGAUCACCCAUGUCGAGUCAUGGAGGAUAUGUAGUAACCUGCACGCGGGCGGAUAC | – | – | 50.7 nM | 7.18 nM |
| AACGGGUGGGUAGGAUAUGGCUAUGUCUCAUUGCUAGAAGGACCAGCUACUACAUGAGGAUCACCCAUGUCGUAGUGCACCCAG | – | – | 20.5 nM | 6.04 nM |
| AACGGGUGGGUAGGAUAUGGCUAUGUCUCAUUGCUAGAAGGGCCAGCUGCUACAUGAGGAUCACCCAUGUCGUAGUGCACCCAG | – | – | 72.4 nM | 40.3 nM |
| AACUAACAUGAGGAUCACCCAUGUCAGGAUAUGCAACGAUCGAUCGAUCGAUCGAUCAGCAGAAGGGACACUAA | 20.1 nM | 36 nM | – | – |
| AACUAACAUGAGGAUCACCCAUGUUGCAGCGGUUGAGGAUAUGUGGGUGAAAAUAGCAUGGCAGAAGGCGAGUGUA | – | – | 120 nM | 238 nM |
| AACUAAGUAUUAAUGGUGUCUGACAGAAGGCAAUAGGUUGUGACCGACAUGAGGAUCACCCAUGUUGAGGAUAUGUCUAGCUAC | 44.7 nM | 308 nM | – | – |
| AACUACUCUGUGAGGAUAUGCGAUCGUUGAUCAAAGCAGAAGGCACAUGAGGAUCACCCAUGUUCCUACGAGGG | 29.3 nM | 73.1 nM | – | – |
| AACUAGCUAGGAUAUACAUGAGGAUCACCCAUGUAAAAAAAAAAAAAAAGAUCAAAAUGUAGAAGGAGCUAGUA | 106 nM | 132 nM | – | – |
| AACUCACAUGAGGAUCACCCAUGUGAGGAUAUGAUACUAUGUACUUCGGUACAUAGUAUCAGAAGGCAUGUGGG | 50.5 nM | 28.1 nM | – | – |
| AACUCGUCAGGAUAUGCAUGCAGUUGCUGCAUUUCGCCGUUGCAGAAGGGACAUGAGGAUCACCCAUGUAGGUC | 42.4 nM | 37.2 nM | – | – |
| AACUCGUCAGGAUAUGCGCACAGAUAAUACGCUUCACAAUUGCAGAAGGGACAUGAGGAUCACCCAUGUAAAUA | 36.3 nM | 26.8 nM | – | – |
| AACUGACAUGAGGAUCACCCAUGUCAGGAUAUGAUAUGUAAAAAAUAAAAAAUACUUAUCAGAAGGGACAUGGA | 22.7 nM | 41.3 nM | – | – |
| AACUUACAUGAGGAUCACCCAUGUGAGGAUAUAUAAAUAUAUAUGUUAUUGUAUGUUUGUAGAAGGCGCGUGAU | 52.2 nM | 51.2 nM | – | – |
| AAGAAACAUGAGGAUCACCCAUGUAAUAAUAUGGGAGGAUAUACAAGGACAAUAGUCAAGGUAGAAGGCCUAAGAA | – | – | 175 nM | 27.5 nM |
| AAGAAGUCAGGAUAUCGUGCUCGUCACUUGCGUGAUGAGUACGAGAAGGGACAUGAGGAUCACCCAUGUAAAGA | 52.4 nM | 52.5 nM | – | – |
| AAGAAGUCAGGAUAUGCUGCUCGUCACUUGCGUGAUGAGUAGCAGAAGGGACAUGAGGAUCACCCAUGUGGAGA | 114 nM | 241 nM | – | – |
| AAGAAUCAAGGAUAUGCAUGAUACGACAUGAGGAUCACCCAUGUCCUCAUGCGUAUCCUUGCAGAAGGUGAGUAUA | 13.8 nM | 17.1 nM | – | – |
| AAGACUAGAGGAUAUACAUGAGGAUCACCCAUGUAACUGUCAGGUGACUGACGGAAAUGUAGAAGGCUAGUCAA | 16.2 nM | 37.9 nM | – | – |

| Sequence | apparent Kd [1] | apparent Kd [2] | apparent Kd [3] | apparent Kd [4] |
| --- | --- | --- | --- | --- |
| AAGAGGUCAGGAUAUACGGAGAGAGGGAGUUGGUGAGGGUAACAUGAGGAUCACCCAUGUAGAAGGGACUAAGA | 22.4 nM | 24.7 nM | – | – |
| AAGAUGUCUUGAGGAUAUCCAAAGGAAACCGCAGGAGAAGGCAGGACAUGAGGAUCACCCAUGUUGGGUUUAAUGCGAACAUAA | 102 nM | 342 nM | – | – |
| AAGCACAGAGGAUAUACAUGGGUAAAAAAAAAAAAAAAAAAACAUGAGGAUCACCCAUGUAGAAGGCUGUGCAA | 81.6 nM | 67 nM | – | – |
| AAGCAUUGGCUUCUCAUCUACAUGAGGAUCACCCAUGUCGGGAGAAGGAGGCGUUGACAACUAGCCUAGGAUAUCCUAACGUGC | 6.74 nM | 7.26 nM | – | – |
| AAGCGCUACAUGAGGAUCACCCAUGUUCCGAGGCAGAUUUCACAGGAUAUCCCAAUUGGCCCAAGGGAGAAGGGUGAUGGCCAA | – | – | 79.1 nM | 23.6 nM |
| AAGGACUGAGGAUAUGCGCGGGCAAGAUCCUCAAUCCCAAAACAUGAGGAUCACCCAUGUAGAAGGCAGAAAUA | 25.8 nM | 22.6 nM | – | – |
| AAGGACUGUAAAUAAGUAGAAAUACAUGAGGAUCACCCAUGUAAGGAUAUCGUCAGGAAUACUGACGAGAAGGUACAUCAGUCC | 14.5 nM | 18.6 nM | – | – |
| AAGGACUGUAAAUUAACUCAAAUACAUGAGGAUCACCCAUGUAAGGAUAUCGUCAGGAAUACUGACGAGAAGGUACAUCAGUCC | 15.6 nM | 20.8 nM | – | – |
| AAGGAGUUAGGAUAUGCUGCUCGUCACUUGCGUGAUGAGUAGCAGAAGGGACAUGAGGAUCACCCAUGUAAAAA | 45.3 nM | 21.2 nM | – | – |
| AAGGAUAGAGGAUAUAUAUAGAUACAGAUUCAUGUAGAACUACAUGAGGAUCACCCAUGUAGAAGGCUAUCCUA | 15.7 nM | 60.4 nM | – | – |
| AAGUAGAUCCGAGGAUAUACAAUCUGGAAUCGGUACAUGAGGAUCACCCAUGUAGAAGGCGGAUCUACAGGUACUAAAGUACCA | 7.88 nM | 38.8 nM | – | – |
| AAGUAGGUAGGAUAUGCAUAGAUACAGAUUCAUGUGGAACUACAUGAGGAUCACCCAUGUAGAAGGACCUAAUA | 21.1 nM | 29.6 nM | – | – |
| AAGUAUAAGGGCAUUAAACAUGAGGAUCACCCAUGUACAAUAGAGGAUAUGCAUUUCGGUUUAGAGUAGAAGGUUAGAGAAUAU | 27.6 nM | 33.7 nM | – | – |
| AAGUCGACGGUGAGGAUAUUGGUUGAACGACAGAUUAAGAAGGUACAUGAGGAUCACCCAUGUGGGUAACGUCG | 100 nM | 83 nM | – | – |
| AAGUCGAGCGUGAGGAUAUCGACCGGACGACCCAUCGAGAAGGCACAUGAGGAUCACCCAUGUGAUUCAGCUCA | 16.9 nM | 25.9 nM | – | – |
| AAGUCGCUAGGAGGAUAUACAUGAUCUCACACAUGUACCGCUCACGCCACAUGAGGAUCACCCAUGUAGAAGGCCUAGAGAGGU | 23.4 nM | 62.4 nM | – | – |
| AAGUCGUGAGGAUAUACAUGGAUAUACAUUUAUGUGGACCUACAUGAGGAUCACCCAUGUAGAAGGCACGACUA | 196 nM | 93.5 nM | – | – |
| AAGUGUGGAUGAGGAUAUCAGCUGUAACUGACGUCGACAUGAGGAUCACCCAUGUUGCUAUAGGGUGAGAAGGCAUUUGCGCAA | – | – | 585 nM | 75.1 nM |
